Measured values from ChEMBL document CHEMBL4316593 (Eur J Med Chem, 2019).
Activity calls are given as the source filed them. No cut-off for these calls is given here.

Columns and labels:
U-87 MG [1] = assay: Cell cycle arrest in human U87 cells assessed as accumulation at S-phase at cytotoxic IC50 measured after 48 hrs by propidium iodide staining based fluorescence cell imaging analysis (reference value: 19.2%); format: functional, U-87MG ATCC
How it was run: (§1)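 Cell cycle by PI staining. Cells seeded at 1×10^6 and grown overnight at 37°C, 5% CO₂, then exposed for 48hrs at their IC₅₀ concentration, with DMSO and cisplatin controls. Cells were trypsinized, washed in cold PBS and fixed in 70% ethanol at 4°C for 30 min. They were stained with PI in Triton X-100/RNase for 15 min at 37°C and imaged by fluorescence microscopy. Reported as mean ± S.E.M of triplicates.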

LN-229 = assay: Cell cycle arrest in human LN229 cells assessed as accumulation at G1/S-phase at cytotoxic IC50 measured after 48 hrs by propidium iodide staining based fluorescence cell imaging analysis; format: functional; how it was run: as §1
U-87 MG [2] = assay: Cell cycle arrest in human U87 cells assessed as change in SFN gene expression at cytotoxic IC50 measured after 48 hrs […] relative to control; format: functional, U-87MG ATCC
How it was run: (§2)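 U87 expression profiling. Cells incubated 48hrs at 37°C, 5% CO₂ with the IC₅₀ concentration, alongside a cisplatin and an untreated control, in triplicate. RNA was isolated by one common protocol and profiled. DEGs were called with DESeq2 (q < 0.05, fold change > 1.5) and expressed as fold change versus untreated.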

U-87 MG [3] = assay: Cell cycle arrest in human U87 cells assessed as change in MDM2 gene expression at cytotoxic IC50 measured after 48 hrs […] relative to control; format: functional, U-87MG ATCC; how it was run: as §2
U-87 MG [4] = assay: Induction of DNA damage in human U87 cells assessed as change in PLK3 gene expression at cytotoxic IC50 measured after 48 hrs […] relative to control; format: functional, U-87MG ATCC; how it was run: as §2
U-87 MG [5] = assay: Induction of apoptosis in human U87 cells assessed as change in GADD45B gene expression at cytotoxic IC50 measured after 48 hrs […] relative to control; format: functional, U-87MG ATCC
How it was run: (§3)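 U87 cells grown in MEM with 10% FBS at 37°C, 5% CO2. Cells exposed to IC50 of test compound for 48 hrs, alongside untreated and cisplatin controls, each condition in triplicate. RNA isolated and profiled; differential expression called with DESeq2 (q-value < 0.05, fold change > 1.5), fold change versus untreated.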

U-87 MG [6] = assay: Induction of oxidative stress in human U87 cells assessed as increase in redox level at cytotoxic IC50 measured after 5 hrs by H2DCFDA dye based fluorescence assay relative to control; format: functional, U-87MG ATCC
How it was run: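 Cells grown overnight, exposed to IC50 for 5 hrs at 37°C with negative, positive (H2O2) and blank controls, plus solvent baseline. Pelleted, loaded with 2 µM H2DCFDA for 30 min at 37°C, washed, resuspended in warm medium, 20 min at room temperature. Fluorescence read at ex 485/em 535 nm.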

[7] = Inhibition of RTK/PI3K/AKT/mTOR signaling in human U87 cells assessed as down regulation of NXF1 gene expression at cytotoxic IC50 measured after 48 hrs relative to control; format: cell-based; settings: U-87MG ATCC
How it was run: (§4)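 Cells were exposed for 48hrs at 37°C in humidified 5% CO₂ to the compound at its previously determined IC₅₀, with Cisplatin at its IC₅₀ and an untreated negative control alongside. Each condition was run in triplicate. RNA was isolated from all samples by the same protocol. Genes were called differentially expressed by DESeq2 at q-value < 0.05 and fold change > 1.5.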

[8] = Inhibition of RTK/PI3K/AKT/mTOR signaling in human U87 cells assessed as down regulation of FAM222A gene expression at cytotoxic IC50 measured after 48 hrs relative to control; format: cell-based; settings: U-87MG ATCC; how it was run: as §3
[9] = Inhibition of RTK/PI3K/AKT/mTOR signaling in human U87 cells assessed as down regulation of RFC4 gene expression at cytotoxic IC50 measured after 48 hrs relative to control; format: cell-based; settings: U-87MG ATCC; how it was run: as §4
[10] = Inhibition of RTK/PI3K/AKT/mTOR signaling in human U87 cells assessed as down regulation of KIF1BP gene expression at cytotoxic IC50 measured after 48 hrs relative to control; format: cell-based; settings: U-87MG ATCC; how it was run: as §3
[11] = Inhibition of RTK/PI3K/AKT/mTOR signaling in human U87 cells assessed as down regulation of EIF1B gene expression at cytotoxic IC50 measured after 48 hrs relative to control; format: cell-based; settings: U-87MG ATCC; how it was run: as §3
[12] = Inhibition of RTK/PI3K/AKT/mTOR signaling in human U87 cells assessed as down regulation of POP4 gene expression at cytotoxic IC50 measured after 48 hrs relative to control; format: cell-based; settings: U-87MG ATCC; how it was run: as §4
[13] = Inhibition of RTK/PI3K/AKT/mTOR signaling in human U87 cells assessed as down regulation of COG1 gene expression at cytotoxic IC50 measured after 48 hrs relative to control; format: cell-based; settings: U-87MG ATCC; how it was run: as §3
[14] = Inhibition of RTK/PI3K/AKT/mTOR signaling in human U87 cells assessed as up regulation of UPK1A-AS1 gene expression at cytotoxic IC50 measured after 48 hrs relative to control; format: cell-based; settings: U-87MG ATCC
[15] = Inhibition of RTK/PI3K/AKT/mTOR signaling in human U87 cells assessed as up regulation of CPLX1 gene expression at cytotoxic IC50 measured after 48 hrs relative to control; format: cell-based; settings: U-87MG ATCC; how it was run: as §4
[16] = Inhibition of RTK/PI3K/AKT/mTOR signaling in human U87 cells assessed as up regulation of T-cell leukemia translocation altered gene expression at cytotoxic IC50 measured after 48 hrs relative to control; format: cell-based
[17] = Inhibition of RTK/PI3K/AKT/mTOR signaling in human U87 cells assessed as up regulation of solute carrier family 12 member 9 gene expression at cytotoxic IC50 measured after 48 hrs relative to control; format: cell-based; settings: U-87MG ATCC
[18] = Inhibition of RTK/PI3K/AKT/mTOR signaling in human U87 cells assessed as up regulation of T-cell lymphoma invasion and metastasis 1 gene expression at cytotoxic IC50 measured after 48 hrs relative to control; format: cell-based
[19] = Inhibition of RTK/PI3K/AKT/mTOR signaling in human U87 cells assessed as up regulation of mesencephalic astrocyte derived neurotrophic factor gene expression at cytotoxic IC50 measured after 48 hrs relative to control; format: cell-based
[20] = Inhibition of RTK/PI3K/AKT/mTOR signaling in human U87 cells assessed as up regulation of ubiquitin-fold modifier conjugating enzyme 1 gene expression at cytotoxic IC50 measured after 48 hrs relative to control; format: cell-based; settings: U-87MG ATCC
[21] = Inhibition of RTK/PI3K/AKT/mTOR signaling in human U87 cells assessed as up regulation of ADP ribosylation factor like GTPase 6 interacting protein 5 gene expression at cytotoxic IC50 measured after 48 hrs relative to control; format: cell-based; settings: U-87MG ATCC; how it was run: as §4
[22] = Inhibition of RTK/PI3K/AKT/mTOR signaling in human U87 cells assessed as up regulation of QSOX2 gene expression at cytotoxic IC50 measured after 48 hrs relative to control; format: cell-based; settings: U-87MG ATCC; how it was run: as §4
[23] = Inhibition of RTK/PI3K/AKT/mTOR signaling in human U87 cells assessed as up regulation of RPL7L1 gene expression at cytotoxic IC50 measured after 48 hrs relative to control; format: cell-based; settings: U-87MG ATCC; how it was run: as §4
[24] = Inhibition of RTK/PI3K/AKT/mTOR signaling in human U87 cells assessed as up regulation of IER3 gene expression at cytotoxic IC50 measured after 48 hrs relative to control; format: cell-based; settings: U-87MG ATCC; how it was run: as §4

Which Activity (U-87 MG [1]) does the source give for CC(=O)C(=NNc1ccccc1C#N)C(C)=O here?
Its Activity is 2.8%.

What about the Activity (LN-229) of the same molecule?
Its Activity is “Active”.

What about the “fold change (FC)” value (U-87 MG [2]) of the same molecule?
Its value is 1.949.

And the “fold change (FC)” value (U-87 MG [3])?
Its value is 1.471.

And the “fold change (FC)” value (U-87 MG [4])?
Its value is 1.714.

What about the log2FC (U-87 MG [5]) of the same molecule?
Its log2FC is -2.899.

And the Activity (U-87 MG [6])?
The Activity was 9.5%.

And the log2FC [7]?
The log2FC was -1.44.

And the log2FC [8]?
The log2FC was -1.4.

What about the log2FC [9] of the same molecule?
The log2FC was -1.

What about the log2FC [10] of the same molecule?
The log2FC was -0.96.

What about the log2FC [11] of the same molecule?
The log2FC was -0.906.

And the log2FC [12]?
The log2FC was -0.816.

And the log2FC [13]?
Its log2FC is -0.632.

And the log2FC [14]?
Its log2FC is 2.69.

What about the log2FC [15] of the same molecule?
The log2FC was 1.75.

What about the log2FC [16] of the same molecule?
The log2FC was 1.25.

And the log2FC [17]?
Its log2FC is 0.907.

What about the log2FC [18] of the same molecule?
Its log2FC is 0.812.

And the log2FC [19]?
The log2FC was 0.684.

And the log2FC [20]?
The log2FC was 0.669.

And the log2FC [21]?
Its log2FC is 0.661.

And the log2FC [22]?
The log2FC was 0.599.

And the log2FC [23]?
Its log2FC is 0.536.

And the log2FC [24]?
Its log2FC is 0.384.
